A short description of series [1]: Induction of apoptosis in human […] cells assessed as necrotic cells at 100 uM after 48 hrs by annexin-V and propidium iodide staining based flow cytometry (reference value: 9.57 +/- 2.83%). Format: functional.
A short description of series [2]: Induction of apoptosis in human […] cells assessed as apoptotic cells at 100 uM after 48 hrs by annexin-V and propidium iodide staining based flow cytometry (reference value: 6.16 +/- 1.67%). The series is classed as functional. (Flow cytometry measures light scatter and fluorescence of single cells or particles in a stream.)
The subject of series [3] is LoVo. Briefly: Induction of apoptosis in human drug-sensitive LoVo cells assessed as necrotic cells at 100 uM after 48 hrs by annexin-V and propidium iodide staining based flow cytometry (reference value: 10.44 +/- 3.23%). Format: functional.
The subject of series [4] is LoVo. The experiment in a line: Induction of apoptosis in human drug-sensitive LoVo cells assessed as apoptotic cells at 100 uM after 48 hrs by annexin-V and propidium iodide staining based flow cytometry (reference value: 6.68 +/- 1.77%). Format: functional.
The subject of series [5] is LoVo/DX. The experiment in a line: Cytotoxicity against human drug-resistant LoVo/DX cells after 72 hrs by SRB assay. The series is classed as functional, cell-based. In short, it runs like this: (§1)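 Cells seeded at 30 000/well, attached 60 min at 37 °C, then compound added in an equal volume of medium and incubated 72 h. Read by sulforhodamine B at A492. Survival = A492 treated / A492 medium-only control × 100%. DMSO was at most 0.3% in samples. Triplicate experiments, means ± SD, Student's t test.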
On the technique in general: Sulforhodamine B stains cellular protein and so reports cell mass.

In series [6] the test system is LoVo. Briefly: Cytotoxicity against human drug-sensitive LoVo cells after 72 hrs by SRB assay. The series is classed as functional, cell-based. A digest of the protocol:
as §1

Series [7] addresses T1, ATP-dependent translocase ABCB1 (Homo sapiens, UniProt P08183). The experiment in a line: Inhibition of p-glycoprotein in human LoVo/DX cells assessed accumulation of rhodamine 123 at 5 to 100 uM after 60 mins by fluorescence assay. The following applies: 1 h.
Series [8] in a line: Induction of apoptosis in human […] cells assessed as activation of caspase-3 at 15 uM after 48 hrs relative to control. The series is classed as functional. In short, it runs like this:
(§2)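 LoVo (sensitive) or LoVo/Dx (doxorubicin-selected; kept in 100 ng/mL doxorubicin) cells, 800 000/well, attached 24 h, then exposed to compound in fresh medium for 48 h. Cells scraped and pelleted. Caspase-3 activity read colorimetrically at A405 as pNA released from DEVD-pNA (commercial kit). Reported as ratio of treated to medium-only control. Triplicate, means ± SD, Student's t test.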

A short description of series [9]: Induction of apoptosis in human […] cells assessed as necrotic cells at 15 uM after 48 hrs by annexin-V and propidium iodide staining based flow cytometry (reference value: 9.57 +/- 2.83%). Format: functional.
Series [10] in a line: Induction of apoptosis in human […] cells assessed as apoptotic cells at 15 uM after 48 hrs by annexin-V and propidium iodide staining based flow cytometry (reference value: 6.16 +/- 1.67%). Format: functional.
For series [11], the system named is LoVo. Briefly: Induction of apoptosis in human drug-sensitive LoVo cells assessed as necrotic cells at 15 uM after 48 hrs by annexin-V and propidium iodide staining based flow cytometry (reference value: 10.44 +/- 3.23%). Format: functional.
Series [12] relates to LoVo. The experiment in a line: Induction of apoptosis in human drug-sensitive LoVo cells assessed as apoptotic cells at 15 uM after 48 hrs by annexin-V and propidium iodide staining based flow cytometry (reference value: 6.68 +/- 1.77%). Format: functional.
Series [13] relates to LoVo. The experiment in a line: Induction of apoptosis in human drug-sensitive LoVo cells assessed as activation of caspase-3 at 15 uM after 48 hrs relative to control. Format: functional. In short, it runs like this:
as §2

Series [14] is described as follows: Induction of apoptosis in human […] cells assessed as activation of caspase-3 at 100 uM after 48 hrs relative to control. Format: functional. A digest of the protocol: (§3)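 Cells seeded at 800 000/well and allowed to attach 24 h. Compound added in fresh medium, then 48 h incubation. Cells scraped and centrifuged, and caspase-3 activity measured colorimetrically by pNA release from DEVD-pNA (A405) with a kit. Result expressed as a ratio to a medium-only control. Triplicate, means ± SD.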

The nature of series [15]: Induction of apoptosis in human […] cells assessed as activation of caspase-3 at 75 uM after 48 hrs relative to control. The series is classed as functional. A digest of the protocol:
as §3

Series [16] can be described thus: Induction of apoptosis in human […] cells assessed as activation of caspase-3 at 25 uM after 48 hrs relative to control. Format: functional. A digest of the protocol: as §3
The subject of series [17] is LoVo. The experiment in a line: Induction of apoptosis in human drug-sensitive LoVo cells assessed as activation of caspase-3 at 100 uM after 48 hrs relative to control. The series is classed as functional. A digest of the protocol:
as §3

Series [18] relates to LoVo. Briefly: Induction of apoptosis in human drug-sensitive LoVo cells assessed as activation of caspase-3 at 75 uM after 48 hrs relative to control. The series is classed as functional. In short, it runs like this:
as §3

Series [19] in a line: Induction of apoptosis in human […] cells assessed as necrotic cells at 75 uM after 48 hrs by annexin-V and propidium iodide staining based flow cytometry (reference value: 9.57 +/- 2.83%). The series is classed as functional.
The nature of series [20]: Induction of apoptosis in human […] cells assessed as necrotic cells at 25 uM after 48 hrs by annexin-V and propidium iodide staining based flow cytometry (reference value: 9.57 +/- 2.83%). The series is classed as functional.
Series [21] can be described thus: Induction of apoptosis in human […] cells assessed as apoptotic cells at 75 uM after 48 hrs by annexin-V and propidium iodide staining based flow cytometry (reference value: 6.16 +/- 1.67%). The series is classed as functional.
Series [22] can be described thus: Induction of apoptosis in human […] cells assessed as apoptotic cells at 25 uM after 48 hrs by annexin-V and propidium iodide staining based flow cytometry (reference value: 6.16 +/- 1.67%). Format: functional.
Series [23] has as its system LoVo. Briefly: Induction of apoptosis in human drug-sensitive LoVo cells assessed as necrotic cells at 75 uM after 48 hrs by annexin-V and propidium iodide staining based flow cytometry (reference value: 10.44 +/- 3.23%). The series is classed as functional.
Series [24] concerns LoVo. Briefly: Induction of apoptosis in human drug-sensitive LoVo cells assessed as necrotic cells at 25 uM after 48 hrs by annexin-V and propidium iodide staining based flow cytometry (reference value: 10.44 +/- 3.23%). The series is classed as functional.
The subject of series [25] is LoVo. The experiment in a line: Induction of apoptosis in human drug-sensitive LoVo cells assessed as apoptotic cells at 75 uM after 48 hrs by annexin-V and propidium iodide staining based flow cytometry (reference value: 6.68 +/- 1.77%). The series is classed as functional.
In series [26] the test system is LoVo. The experiment in a line: Induction of apoptosis in human drug-sensitive LoVo cells assessed as apoptotic cells at 25 uM after 48 hrs by annexin-V and propidium iodide staining based flow cytometry (reference value: 6.68 +/- 1.77%). The series is classed as functional.
Series [27] concerns the target T1, ATP-dependent translocase ABCB1. Briefly: Inhibition of p-glycoprotein in human LoVo/DX cells assessed as potentiation of doxorubicin-induced cytotoxicity at 5 uM after 72 hrs by SRB assay. Format: cell-based. In short, it runs like this:
(§4)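 Doxorubicin cytotoxicity measured with and without 5 μM modulator by SRB over 72 h. Cells seeded at 30 000/well and attached 60 min at 37 °C before treatment. Survival taken as A492 treated / A492 control × 100%. Three experiments, means ± SD, Student's t test (p < 0.05).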

Series [28] concerns LoVo. The experiment in a line: Potentiation of doxorubicin-induced cytotoxicity in human LoVo cells at 5 uM after 72 hrs by SRB assay. Format: functional, cell-based. In short, it runs like this: as §4
For series [29], the system named is LoVo. Briefly: Induction of apoptosis in human drug-sensitive LoVo cells assessed as activation of caspase-3 at 25 uM after 48 hrs relative to control. Format: functional. A digest of the protocol:
as §3

Series [30] has as its target T1, ATP-dependent translocase ABCB1. Briefly: Inhibition of p-glycoprotein in human LoVo/DX cells assessed nuclear accumulation of doxorubicin at 100 uM after 60 mins by fluorescence assay. Format: cell-based. The note with it: 1 h. In short, it runs like this: (§5)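 Cells seeded at 15 000/well and cultured 48 h. Fresh F12 medium with 50 μM doxorubicin (plus 100 μM modulator) added for 60 min at 37 °C. Cells washed, then imaged by fluorescence microscopy (40× objective, excitation 528−553 nm, emission 578−633 nm) under identical illumination.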

For series [31] the target is unchanged. Briefly: Inhibition of p-glycoprotein in human LoVo/DX cells assessed accumulation of rhodamine 123 at 75 to 100 uM after 60 mins by fluorescence assay. The note with it: 1 h. The series is classed as cell-based. A digest of the protocol: (§6)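 Cells at 300 000/mL in serum- and phenol red-free medium, preincubated 15 min at room temperature with modulator (5−100 μM). Rhodamine 123 then added (final 2 μM) for 60 min at 37 °C. Washed cells read by flow cytometry (488 nm excitation, 530/30 nm), 5000 events. FIR = (LoVo/Dx treated/control)/(LoVo treated/control). Triplicate.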

Series [32] deals with LoVo. Briefly: Inhibition of rhodamine 123 accumulation in human LoVo cells at 75 to 100 uM after 60 mins by fluorescence assay. The series is classed as functional, cell-based. A digest of the protocol:
as §6

Series [33] concerns LoVo. Briefly: Inhibition of doxorubicin intracellular accumulation in human LoVo cells at 100 uM after 60 mins by fluorescence assay. Format: functional, cell-based. A digest of the protocol: as §5

Activity calls are given as the source filed them. The calls are words filed in the database; no cut-off is given here.

We go through 6 compounds from ChEMBL document CHEMBL2163331, “Multidrug resistance reversal and apoptosis induction in human colon cancer cells by some flavonoids present in citrus plants” (J Nat Prod, 2012).

T1 sequence (P08183 whole entry): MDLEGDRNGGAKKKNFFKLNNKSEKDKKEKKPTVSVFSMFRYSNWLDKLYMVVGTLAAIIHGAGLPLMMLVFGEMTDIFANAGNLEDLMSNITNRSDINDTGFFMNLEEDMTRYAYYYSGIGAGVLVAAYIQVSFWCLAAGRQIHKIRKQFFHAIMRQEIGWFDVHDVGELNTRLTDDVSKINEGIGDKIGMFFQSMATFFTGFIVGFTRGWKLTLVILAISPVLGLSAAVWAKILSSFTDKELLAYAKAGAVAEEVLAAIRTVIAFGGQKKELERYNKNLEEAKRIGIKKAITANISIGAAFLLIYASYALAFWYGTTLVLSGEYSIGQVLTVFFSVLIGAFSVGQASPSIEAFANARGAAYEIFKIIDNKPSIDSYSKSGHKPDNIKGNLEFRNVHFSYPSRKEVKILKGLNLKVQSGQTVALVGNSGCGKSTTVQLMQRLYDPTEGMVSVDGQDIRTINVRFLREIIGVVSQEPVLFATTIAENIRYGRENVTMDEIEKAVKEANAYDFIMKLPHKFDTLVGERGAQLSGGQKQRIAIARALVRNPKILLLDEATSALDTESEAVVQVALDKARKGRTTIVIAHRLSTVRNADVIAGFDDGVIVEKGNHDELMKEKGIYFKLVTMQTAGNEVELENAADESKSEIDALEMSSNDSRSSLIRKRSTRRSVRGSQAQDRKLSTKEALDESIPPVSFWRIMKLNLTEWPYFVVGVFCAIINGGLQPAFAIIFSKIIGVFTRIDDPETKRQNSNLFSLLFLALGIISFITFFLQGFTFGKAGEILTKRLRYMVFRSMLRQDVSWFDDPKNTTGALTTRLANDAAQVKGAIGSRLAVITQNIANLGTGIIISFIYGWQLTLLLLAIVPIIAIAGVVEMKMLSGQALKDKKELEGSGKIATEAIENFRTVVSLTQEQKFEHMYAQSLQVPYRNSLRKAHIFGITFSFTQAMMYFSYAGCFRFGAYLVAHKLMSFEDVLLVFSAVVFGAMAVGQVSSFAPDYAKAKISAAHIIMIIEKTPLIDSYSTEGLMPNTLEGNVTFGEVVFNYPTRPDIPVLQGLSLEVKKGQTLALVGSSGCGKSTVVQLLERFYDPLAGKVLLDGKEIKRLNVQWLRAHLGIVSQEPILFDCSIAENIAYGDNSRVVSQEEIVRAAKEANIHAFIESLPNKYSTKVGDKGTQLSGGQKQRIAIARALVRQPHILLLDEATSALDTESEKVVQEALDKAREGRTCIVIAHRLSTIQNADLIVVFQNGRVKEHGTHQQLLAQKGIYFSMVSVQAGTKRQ

Turning to `O=C1c2c(O)cc(O)cc2O[C@H](c2ccc(O)cc2)[C@H]1O` [DIHYDROKAEMPFEROL], the Activity in [1] is 6.83%; in [2] it was 9.38%; in series [3] it was 10.02%; in [4], 10.96%. For the same compound, the outcome in [5] and in [6] was Active. The “inhibition (INH)” value in series [7] is recorded as “Not Active”.

For `COc1cc(O)c2c(c1)O[C@H](c1ccc(O)cc1)CC2=O` [SAKURANETIN], the Activity in [1] came to 18.89%; in [2], 4.87%; in series [3], 25.28%; in series [4], 18.16%. For the same compound, the result in series [5] and in series [6] was Active. Also, in series [7], the “inhibition (INH)” value is recorded as “Not Active”.

On to `COc1ccc([C@@H]2CC(=O)c3c(O)cc(OC)cc3O2)cc1`, for which the Activity came out at 17.74% in series [1], 9.67% in [2], 17.82% in series [3] and 14.1% in series [4]. In addition, the result in series [5] and in [6] was Active. Further, in series [7], the “inhibition (INH)” value was “Not Active”.

`O=C1C[C@@H](c2ccc(O)cc2)Oc2cc(O)cc(O)c21` [NARINGENIN]: the Activity is 5.65% in series [1], 6.98% in [2], 8.16% in [3] and 15.44% in [4]. For the same compound, the result in [5] and in [6] was Active. The “inhibition (INH)” value in series [7] is given as “Not Active”.

In the case of `CC[C@@]1(O)C(=O)OCc2c1cc1n(c2=O)Cc2cc3ccccc3nc2-1` [CAMPTOTHECIN], the Ratio is 3.83 in series [8] and 3.4 in series [13]. The Activity is listed as 17.96% in [9], 17.56% in [10], 23.81% in series [11] and 17.61% in series [12].

Consider `COc1ccc(-c2cc(=O)c3c(OC)c(OC)c(OC)c(OC)c3o2)cc1` [TANGERETIN], for which the Ratio in [14] was found to be 2.71; in [15] it was 2.37; in series [16], 2.08; in series [17], 2.17; in series [18], 2.06; in series [29] it was 1.04. For the same compound, the Activity in [19] is listed as 17.45%; in series [20], 17.55%; in series [1], 21.75%; in series [21], 13.35%; in series [22], 13.87%; in [2] it was 23.05%. The Activity in series [23] is 29.61%; in [24] it was 25.82%; in series [3] it was 23.75%; in series [25], 12.83%; in [26], 11.57%; in series [4] it was 15.19%. Further, the result in [27] was Active. For the same compound, the result in series [28] was inactive. Besides, the “inhibition (INH)” value in [30] and in series [31] was “Active” in each case. The inhibition result in [32] and in series [33] was “inactive” in each case. The outcome in series [5] and in series [6] was Active.
